Bioassay records deposited in PubChem BioAssay by several laboratories.
The list is not random: actives were taken first. Their share in the collection is about 3%.
T cruzi inh = T. cruzi replication inhibition; T. cruzi beta-gal in NIH3T3, luminescence, 90 h; inhibition, % (no concentration beside the values); actives 1.4% (n = 300,000); AID 1885;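 active = mean inhibition across valid replicates above about 55%, limit read from the data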;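 also: signal also drops with host cell toxicity which is not excluded here; higher percent means less beta-gal luminescence so fewer parasites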
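Assay system: NIH/3T3 host cells with β-galactosidase reporter T. cruzi; input: 5,000 host fibroblasts per well; compound: single 50 nL compound addition per well in DMSO; timing: ≥90 h infection period, 3 h prior cell attachment; measured by: GalScreen β-gal luminescence, detergent lysis, 60 min; evaluation: percent inhibition of parasite-derived β-gal signal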
Yeast superoxide = caloric restriction mimetics inhibiting age-related superoxide in yeast; S. cerevisiae aged cells, superoxide DHE fluorescence; stronger effect = lower value; superoxide response (% of plate mean), % at 10 µM; actives 0.18% (n = 330,000); AID 2690;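 active = superoxide response under a set limit, about three screen SD below normal, cut at about 65% in these data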;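 also: yeast aged for seven days with compound at 30 °C before DHE staining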
V-ATPase pH = regulators of yeast V-ATPase proton transport | S. cerevisiae, pHLuorin cytosolic pH fluorescence | response, % at 10 µM | actives 0.37% (n = 350,000); in the data active = response mostly above about 7.3%, no sharp cut-off; inactive = mostly below about 5.4%; also: actives read high
HIF activator = HIF pathway transcriptional activation | actives 0.32% (n = 300,000) | U2OS HRE-luciferase reporter, luminescence; normalized: DMSO 0%, desferrioxamine 100% | activation, % at 7.5 µM (by protocol) | AID 1910;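 active = mean activation of at least 10% of the iron chelator positive control signal, with at least half of replicates also reaching 10%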
AI-2 QS modul = modulates the Vibrio harveyi AI-2 quorum sensing system | activity change, % at 7.5 µM | Vibrio harveyi JMH597 AI-2 luminescence/OD600 ratio, 9 h; stronger effect = lower value; strain lacks LuxN and CqsS sensors; 0 = neutral-control median | actives 0.4% (n = 300,000); in the data active = activity change below about -75%, passing the limit was not always enough;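 also: luminescence divided by OD600 gain over 9 h not by final OD600 alone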
CendR NRP1 mod = modulators of CendR peptide binding to human neuropilin-1; O14786; FAM-RPARPAR peptide binding to NRP-1, fluorescence polarization; inhibition, % at 25 µM; actives 0.85% (n = 360,000); AID 602438;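 active = inhibition or corrected inhibition above about 18%, plus a signal ratio from 0.5 to 1.5, limit read from the data, passing the limit was not always enough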
Large screens that a line does not name were inactive.

COc1ccc(CCNCc2cccc(C(F)(F)F)c2)cc1OC	none
CCCCn1c(N)c(C(=O)NCc2cccs2)c2nc3ccccc3nc21	T cruzi inh 54.9
CC(C)Cc1nnc(NC(=O)CCC(=O)N2CCC3(CC2)OCCO3)s1	HIF activator 21.2
CCN1/C(=C\C=C\C2=[N+](CC)c3ccccc3C2(C)C)C(C)(C)c2ccccc21	T cruzi inh 54.8
OC12ONC(c3ccccn3)C1N1CCC2CC1 (stereo not drawn)	none
COC(=O)C1=C(c2ccc(S(C)(=O)=O)cc2)C[C@@H]2CC[C@H]1N2C(=O)NCCO	none
c1ccc2c(CN3CCN(C4CCCCC4)CC3)c[nH]c2c1	none
COc1ccc(C(c2nnnn2Cc2ccccc2)N2CCC3(CC2)C(=O)NCN3c2ccccc2)cc1 (stereo not drawn)	none (no result: T cruzi inh, Yeast superoxide, V-ATPase pH, HIF activator, AI-2 QS modul)
COc1ccc(C2=NCC(=S)Nc3ccc(Cl)cc32)cc1OC	none
O=c1[nH]cc(COCC(F)(F)C(F)(F)C(F)(F)F)c(=O)[nH]1	none
COc1ccc(OC)c(NC2=NCCCS2)c1	HIF activator 37
O=P(O)(O)CN1CCNCCN(CP(=O)(O)O)CCNCC1	CendR NRP1 mod 30 (no result: T cruzi inh, Yeast superoxide, HIF activator, AI-2 QS modul)
CC(C)(C#CC(=O)O)OOC(c1ccccc1)(c1ccccc1)c1ccccc1	none
COC(=O)C1=C(c2ccc(C(C)=O)cc2)C[C@@H]2CC[C@H]1N2C(=O)NCc1ccc2c(c1)OCO2	CendR NRP1 mod 21 (no result: T cruzi inh, HIF activator, AI-2 QS modul)
COC(=O)C1=C(c2cccc(C#N)c2)C[C@@H]2CC[C@H]1N2C(=O)NCCNC(C)=O	none (no result: T cruzi inh, HIF activator, AI-2 QS modul)
CSc1ccccc1C(=O)C1CCCN(Cc2ccn[nH]2)C1 (stereo not drawn)	none
CC[n+]1c(/C=C/N(C)c2ccccc2)sc2ccc(Cl)cc21	T cruzi inh 65.1 (no result: HIF activator)
O=C(O)C1(Br)CC12c1ccccc1-c1ccccc12 (stereo not drawn)	none (no result: T cruzi inh, Yeast superoxide, HIF activator, AI-2 QS modul)
O=C(c1c[nH]cc1-c1ccccc1)c1cccc2ccccc12	T cruzi inh 57.9
O=C([O-])c1ccc(-[n+]2c(-c3ccccc3)cc(-c3ccccc3)cc2-c2ccccc2)cc1	none
CC(=O)N1CCC2(CC1)CC(=O)c1cc(OCC(=O)N3CCC4(CC3)OCCO4)ccc1O2	none
Cn1c(O)c(C=NC2CCN(Cc3ccccc3)CC2)c(=O)[nH]c1=O	none
CCOC(=O)c1nsnc1NCCCl	CendR NRP1 mod 21.5
CN1C2CCC1C(C(=O)O)C(OC(=O)c1ccccc1)C2 (stereo not drawn)	none (no result: T cruzi inh, HIF activator, AI-2 QS modul)
Cc1ccc(C(c2nnnn2Cc2ccccc2)N2CC=C(c3ccc(F)cc3)CC2)cc1 (stereo not drawn)	T cruzi inh 65.5
COC(=O)C1=C(c2ccc(Cl)c(C(F)(F)F)c2)C[C@@H]2CC[C@H]1N2C(=O)NCCCOC(C)C	none (no result: T cruzi inh, HIF activator, AI-2 QS modul)
CN(C)c1ccc(NC(=O)CN2C(=O)CN=C(c3ccccc3)c3ccccc32)cc1	none
Cc1cccc(OCCn2cccc2/C=C2/C(=O)NC(=O)N(Cc3ccco3)C2=O)c1	HIF activator 592.3
CCOc1ccc(-c2cc(C)[n+](CCO)c(-c3ccc(OCC)cc3)c2)cc1	T cruzi inh 72
CC(=O)C1CCC2C3CC(O)C4CC(O)CCC4(C)C3CCC12C (stereo not drawn)	none (no result: T cruzi inh, Yeast superoxide, HIF activator, AI-2 QS modul)
CN(Cc1c[nH]c2ccccc12)C1CCCCC1	T cruzi inh 82
Nc1c(C(=O)NCCCc2ccccc2)c2nc3ccccc3nc2n1Cc1cccs1	T cruzi inh 57.8
COC(=O)C1=C(c2ccc(Cl)c(C(F)(F)F)c2)C[C@@H]2CC[C@H]1N2C(=O)NCc1ccc2c(c1)OCO2	none (no result: T cruzi inh, HIF activator, AI-2 QS modul)
O=c1[nH]c(=O)n(C2CCCCCC2)c(O)c1C=NC1CCN(Cc2ccccc2)CC1	T cruzi inh 65.0
COC(=O)C1=C(c2ccc(F)cc2F)C[C@@H]2CC[C@H]1N2C(=O)NCCNC(C)=O	none (no result: T cruzi inh, HIF activator, AI-2 QS modul)
O=C1NCN(c2ccccc2)C12CCN(C(c1ccccc1OC(F)(F)F)c1nnnn1C1CCCCC1)CC2 (stereo not drawn)	none (no result: T cruzi inh, Yeast superoxide, V-ATPase pH, HIF activator, AI-2 QS modul)
COC(=O)C1=C(c2ccc(F)cc2OCc2ccccc2)C[C@@H]2CC[C@H]1N2C(=O)N1CCCC1	CendR NRP1 mod 27 (no result: T cruzi inh, HIF activator, AI-2 QS modul)
COC(=O)C1=C(c2ccc(OC(F)(F)F)cc2)C[C@@H]2CC[C@H]1N2C(=O)NC1Cc2ccccc2C1	none (no result: T cruzi inh, HIF activator, AI-2 QS modul)
O=c1c2ccccc2nc(-c2ccco2)n1-c1ccccn1	CendR NRP1 mod 32.4
